For series [1], the system named is rhinovirus A2. Briefly: Antirhinovirus activity was determined by the ability to inhibit the HRV-2( human rhinovirus type -2) virus by plaque reduction assay in vitro; IA is inactive. It counts as functional, organism-based. An outline of the steps: (§1)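 Plaque reduction assay against human rhinovirus type 2 (HRV-2), following an earlier reported method. The value is the MIC, the minimum inhibitory concentration.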
Background: Plaque reduction counts the foci of infection that form in a cell layer.

Series [2] concerns rhinovirus A2. Description: Antirhinovirus activity was assessed and the maximum testable concentration that causes no apparent effects on the cell monolayers was determined against HRV-2 virus in vitro. It counts as functional, human rhinovirus type 2.
In series [3] the test system is rhinovirus A67. Briefly: Tested for antirhinoviral activity against the rhinovirus serotype 67. It counts as functional. To be noted: Rhinovirus A. An outline of the steps: (§2)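 Selected compounds were tested across a 15-serotype rhinovirus panel: the five secondary serotypes plus 10 more. An MIC was recorded for each serotype. MIC80, the concentration inhibiting 80% of serotypes tested, was also derived from this panel.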

Series [4] has as its system rhinovirus B14. Description: Tested for antirhinoviral activity against the rhinovirus serotype 14. The note with it: Rhinovirus B. It counts as functional, human rhinovirus type 14. An outline of the steps:
as §2

Series [5] deals with rhinovirus A15. Briefly: Tested for antirhinoviral activity against the rhinovirus serotype 15. The class given is functional. To be noted: Rhinovirus A. In a few lines:
as §2

Series [6] has as its system rhinovirus A50. Briefly: Tested for antirhinoviral activity against the rhinovirus serotype 50. The class given is functional. To be noted: Rhinovirus A. In a few lines:
as §2

In series [7] the test system is rhinovirus A1B. Description: Tested for antirhinoviral activity against the rhinovirus serotype 1B. It counts as functional, human rhinovirus type 1b. To be noted: Rhinovirus A. In a few lines:
as §2

The subject of series [8] is rhinovirus A2. Briefly: Tested for antirhinoviral activity against the rhinovirus serotype 2. The note with it: Rhinovirus A. It counts as functional, human rhinovirus type 2. An outline of the steps:
as §2

The test system of series [9] is rhinovirus A89. Description: Tested for antirhinoviral activity against the rhinovirus serotype 89. The class given is functional, human rhinovirus type 89. To be noted: Rhinovirus A. In a few lines: as §2
Series [10] concerns rhinovirus A25. Description: Tested for antirhinoviral activity against the rhinovirus serotype 25. It counts as functional. The note with it: Rhinovirus A. An outline of the steps: as §2
Series [11] concerns rhinovirus A30. Briefly: Tested for antirhinoviral activity against the rhinovirus serotype 30. To be noted: Rhinovirus A. It counts as functional. In a few lines: as §2
In series [12] the test system is rhinovirus A2. Description: Antirhinovirus activity was determined by the ability to inhibit the HRV-2 (human rhinovirus type -2) virus by plaque reduction assay in vitro. The class given is functional. The note with it: Rhinovirus A. An outline of the steps: as §1
Series [13] deals with Human rhinovirus sp. Briefly: Mean of MIC's was determined for the five types of virus like HRV-2, HRV-1A,HRV-22,HRV-41 and HRV-50. The class given is functional. In a few lines:
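MIC measured by plaque reduction against HRV-2 first. The value is the mean of the MICs across these five serotypes.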

The subject of series [14] is rhinovirus A41. Description: Tested for antirhinoviral activity against the rhinovirus serotype 41. The class given is functional. To be noted: Rhinovirus A. In a few lines:
as §2

Series [15] is described as follows: Partition coefficient (logP). The class given is physicochemical. To be noted: octanol/water.
Series [16] concerns rhinovirus B86. Briefly: Tested for antirhinoviral activity against the rhinovirus serotype 86. It counts as functional. To be noted: Rhinovirus B. An outline of the steps:
as §2

Series [17] concerns Human rhinovirus 1A. Description: Tested for antirhinoviral activity against the rhinovirus serotype 1A. The class given is functional. In a few lines: as §2
The test system of series [18] is rhinovirus A22. Briefly: Tested for antirhinoviral activity against the rhinovirus serotype 22. The class given is functional. The note with it: Rhinovirus A. In a few lines: as §2
Series [19] deals with rhinovirus A21. Briefly: Tested for antirhinoviral activity against the rhinovirus serotype 21. The note with it: Rhinovirus A. The class given is functional. An outline of the steps:
as §2

The test system of series [20] is human rhinovirus (15-serotype panel). Briefly: Antirhinovirus activity was determined by the ability to inhibit the growth of 80% of a panel of 15 human rhinovirus serotypes.
Series [21] concerns rhinovirus B6. Description: Tested for antirhinoviral activity against the rhinovirus serotype 6. The class given is functional. The note with it: Rhinovirus B. An outline of the steps: as §2
The subject of series [22] is rhinovirus A22. Description: Expanded antirhinoviral activity against the rhinovirus serotype 22. It counts as functional. To be noted: Rhinovirus A. In a few lines: as §2
Series [23] concerns rhinovirus B6. Description: Expanded antirhinoviral activity against the rhinovirus serotype 6. The class given is functional. To be noted: Rhinovirus B. In a few lines: as §2
Series [24] concerns rhinovirus A1B. Description: Expanded antirhinoviral activity against the rhinovirus serotype 1B. The note with it: Rhinovirus A. The class given is functional, human rhinovirus type 1b. An outline of the steps:
as §2

Series [25] has as its system rhinovirus A89. Briefly: Expanded antirhinoviral activity against the rhinovirus serotype 89. It counts as functional, human rhinovirus type 89. The note with it: Rhinovirus A. An outline of the steps:
as §2

The test system of series [26] is rhinovirus A2. Description: Antiviral activity determined by ability to inhibit the HRV-2( human rhinovirus type -2) virus by plaque reduction assay in vitro. It counts as functional. The note with it: Rhinovirus A. In a few lines: as §1
Series [27] has as its system rhinovirus A67. Description: Expanded antirhinoviral activity against the rhinovirus serotype 67. To be noted: Rhinovirus A. The class given is functional. In a few lines: as §2
The test system of series [28] is rhinovirus A21. Briefly: Expanded antirhinoviral activity against the rhinovirus serotype 21. It counts as functional. To be noted: Rhinovirus A. In a few lines: as §2
For series [29], the system named is rhinovirus B86. Briefly: Expanded antirhinoviral activity against the rhinovirus serotype 86. The class given is functional. To be noted: Rhinovirus B. An outline of the steps: as §2
In series [30] the test system is rhinovirus A30. Briefly: Expanded antirhinoviral activity against the rhinovirus serotype 30. The class given is functional. To be noted: Rhinovirus A. In a few lines:
as §2

Series [31] has as its system rhinovirus A50. Briefly: Expanded antirhinoviral activity against the rhinovirus serotype 50. It counts as functional. To be noted: Rhinovirus A. In a few lines: as §2
The test system of series [32] is rhinovirus B14. Description: Expanded antirhinoviral activity against the rhinovirus serotype 14. The class given is functional, human rhinovirus type 14. The note with it: Rhinovirus B. In a few lines:
as §2

In series [33] the test system is rhinovirus A2. Briefly: Expanded antirhinoviral activity against the rhinovirus serotype 2. It counts as functional, human rhinovirus type 2. The note with it: Rhinovirus A. An outline of the steps: as §2
Series [34] relates to Human rhinovirus 1A. Briefly: Expanded antirhinoviral activity against the rhinovirus serotype 1A. The class given is functional. An outline of the steps:
as §2

The subject of series [35] is rhinovirus A41. Briefly: Expanded antirhinoviral activity against the rhinovirus serotype 41. It counts as functional. To be noted: Rhinovirus A. An outline of the steps:
as §2

Series [36] has as its system rhinovirus A25. Description: Expanded antirhinoviral activity against the rhinovirus serotype 25. The class given is functional. To be noted: Rhinovirus A. In a few lines: as §2
Series [37] concerns rhinovirus A15. Briefly: Expanded antirhinoviral activity against the rhinovirus serotype 15. It counts as functional. The note with it: Rhinovirus A. An outline of the steps: as §2

SMILES strings stand for the structures. In brackets after ≈: the same amount, converted by molar mass. Activity calls are given as the source filed them. No cut-off for these calls is given here.

In the case of `Cc1cc(CCCCCOc2ccc(C3=NCCO3)cc2C(C)(C)C)on1`, the MIC result in series [1] is “inactive”. Moreover, the MTL in series [2] worked out at 8.4 µM.

The logP is a log measure of how a compound divides between an organic and an aqueous phase. A low value points to a more hydrophilic compound. In the case of `Cc1cc(CCCCCOc2ccc(C3=NCCO3)cc2C)on1`, the MIC in [3] was determined as 0.2 µM (≈ 0.0657 µg/mL); in [4] it was 0.6 µM (≈ 0.197 µg/mL); in series [5], 0.2 µM (≈ 0.0657 µg/mL); in [6], 0.3 µM (≈ 0.0985 µg/mL); in series [7], 0.3 µM (≈ 0.0985 µg/mL); in series [8] it was 0.09 µM (≈ 0.0296 µg/mL). The MIC in series [9] was 0.06 µM (≈ 0.0197 µg/mL); in series [10], 6.7 µM (≈ 2.2 µg/mL); in [11], 0.05 µM (≈ 0.0164 µg/mL); in series [12] it was 0.1 µM (≈ 0.0328 µg/mL); in series [13], 1.4 µM (≈ 0.46 µg/mL); in series [14] it was 4.3 µM (≈ 1.41 µg/mL). For the same molecule, the MIC turned out to be 0.6 µM (≈ 0.197 µg/mL) in [16]; 2 µM (≈ 0.657 µg/mL) in series [17]; 0.2 µM (≈ 0.0657 µg/mL) in series [18]; 0.06 µM (≈ 0.0197 µg/mL) in series [19]; 0.6 µM (≈ 0.197 µg/mL) in series [21]. The MTL in series [2] stood at 19 µM. Further, the logP in series [15] turned out to be 4.4. The molecule also yielded an MIC80 in series [20] of 0.6 µM (≈ 0.197 µg/mL).

Take `Cc1cc(CCCCCOc2ccc(C3=NCCO3)cc2[N+](=O)[O-])on1`: the MIC in series [22] is 0.1 µM (≈ 0.0359 µg/mL); in series [23], 1.6 µM (≈ 0.575 µg/mL); in [24], 0.2 µM (≈ 0.0719 µg/mL); in series [25] it was 0.06 µM (≈ 0.0216 µg/mL); in series [26] it was 0.04 µM (≈ 0.0144 µg/mL); in series [27], 0.2 µM (≈ 0.0719 µg/mL). The MIC in series [28] amounted to 0.06 µM (≈ 0.0216 µg/mL); in [13] it was 0.7 µM (≈ 0.252 µg/mL); in series [29] it was 2 µM (≈ 0.719 µg/mL); in series [30] it was 0.1 µM (≈ 0.0359 µg/mL); in series [31] it was 0.2 µM (≈ 0.0719 µg/mL); in [32] it was 1.8 µM (≈ 0.647 µg/mL). The MIC was 0.06 µM (≈ 0.0216 µg/mL) in [33]; 0.9 µM (≈ 0.323 µg/mL) in series [34]; 2 µM (≈ 0.719 µg/mL) in series [35]; 1.9 µM (≈ 0.683 µg/mL) in series [36]; 0.3 µM (≈ 0.108 µg/mL) in series [37]. Moreover, the MTL in [2] turned out to be 3.9 µM. This molecule displayed a logP in series [15] of 3.49. This molecule also returned an MIC80 in series [20] of 1.8 µM (≈ 0.647 µg/mL).

As for `Cc1cc(CCCCCOc2ccc(C3=NCCO3)cc2C(=O)O)on1`, the MIC result in [1] is “inactive”.

For the origin of these results see ChEMBL document CHEMBL1123677, “Structure-activity studies of 5-[[4-(4,5-dihydro-2-oxazolyl) phenoxy]alkyl]-3-methylisoxazoles: inhibitors of picornavirus uncoating” (J Med Chem, 1987).
